How the values were obtained:
A549 = experiment: Cytotoxicity against human A549 after 72 hrs by SRB assay; format: functional; conditions: A549, 72 h, read-out: ED50 (the source's name)
Summary of the method: (§1)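 Cells grown in RPMI-1640 with 10% FBS, penicillin, streptomycin and amphotericin B at 37 °C, 5% CO2, then trypsinized and seeded in 96-well plates. Compounds were added from DMSO-diluted stock and incubated 72 h after attachment. Cells were TCA-fixed, stained with 0.4% SRB and read at 515 nm. ED50 is the concentration halving net protein increase, averaged from at least two independent determinations with SEM.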

[1] = Cytotoxicity against human vincristine-resistant KBVIN after 72 hrs by SRB assay; format: functional; conditions: read-out: ED50 (the source's name); summary of the method: as §1
ZR-75-1 [2] = experiment: Cytotoxicity against human ZR-75-1 after 72 hrs by SRB assay; format: functional; conditions: ZR-75-1, 72 h, read-out: ED50 (the source's name); summary of the method: as §1
KB = experiment: Cytotoxicity against human KB after 72 hrs by SRB assay; format: functional; conditions: read-out: ED50 (the source's name); summary of the method: as §1
DU-145 = experiment: Cytotoxicity against human DU145 after 72 hrs by SRB assay; format: functional; conditions: DU-145, 72 h, read-out: ED50 (the source's name)
MDA-MB-231 = experiment: Cytotoxicity against human MDA-MB-231 after 72 hrs by SRB assay; format: functional; conditions: MDA-MB-231, 72 h, read-out: ED50 (the source's name); summary of the method: as §1
SK-BR-3 [3] = experiment: Cytotoxicity against human SK-BR-3 cells after 72 hrs by SRB assay; format: functional; conditions: SK-BR-3, 72 h, read-out: ED50 (the source's name); summary of the method: as §1
[4] = Cytotoxicity against human MCF10A after 72 hrs by MTT assay; format: cell-based, MCF-10A; conditions: MCF10A cells, read-out: ED50
Summary of the method: (§2)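 MTT read-out: 5000 cells/well were seeded in 96-well plates in recommended growth medium and incubated overnight. Drug in DMSO was added, with 72 h at 37 °C in 5% CO2. MTT reagent was then added for 2 h, and formazan was read as optical density at 570. Data are mean and SD of replicates from a single experiment.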

[5] = Cytotoxicity against human 184A1 after 72 hrs by MTT assay; format: cell-based; conditions: 184A1 cells, read-out: ED50; summary of the method: as §2
SK-BR-3 [6] = experiment: Selectivity ratio of ED50 for human A549 cell to ED50 for human SK-BR-3 cells; format: functional
Summary of the method: (§3)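 Ratio of the ED50 in the stated line to the ED50 in SK-BR-3. Each ED50 came from the 72 h SRB protein-stain assay in RPMI-1640/10% FBS-grown cells, as the concentration halving net protein increase, averaged over at least two independent determinations.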

SK-BR-3 [7] = experiment: Selectivity ratio of ED50 for human MDA-MB-231 cell to ED50 for human SK-BR-3 cells; format: functional; summary of the method: as §3
SK-BR-3 [8] = experiment: Selectivity ratio of ED50 for human vincristine-resistant KBVIN cell to ED50 for human SK-BR-3 cells; format: functional; summary of the method: as §3
ZR-75-1 [9] = experiment: Selectivity ratio of ED50 for human ZR-75-1 cell to ED50 for human SK-BR-3 cells; format: functional; summary of the method: as §3
SK-BR-3 [10] = experiment: Cytotoxicity against human SK-BR-3 cells after 72 hrs by MTT assay; format: functional; conditions: SK-BR-3, 72 h, read-out: ED50 (the source's name); summary of the method: as §2
SK-BR-3 [11] = experiment: Selectivity ratio of ED50 for human DU145 cell to ED50 for human SK-BR-3 cells; format: functional
SK-BR-3 [12] = experiment: Selectivity ratio of ED50 for human KB cell to ED50 for human SK-BR-3 cells; format: functional; summary of the method: as §3

| SMILES | EC50 (A549) [µM] | EC50 [1] [µM] | EC50 (ZR-75-1 [2]) [µM] | EC50 (DU-145) [µM] | EC50 (MDA-MB-231) [µM] | EC50 (SK-BR-3 [3]) [µM] | other results |
| --- | --- | --- | --- | --- | --- | --- | --- |
| Cc1coc2cc(-c3ccc(O)c(O)c3)oc(=O)c12 | 19.4 | 23.3 | 1.2 | 25.6 | 22.9 | 0.47 | EC50 (KB): 20.2 µM |
| CCc1coc2cc(-c3cc(OC)cc(OC)c3)oc(=O)c12 | – | – | – | – | – | 55.6 | – |
| Cc1coc2cc(-c3cc(O)cc(O)c3)oc(=O)c12 | – | – | – | – | – | 38.4 | – |
| Cc1ccc(-c2cc3occ(C)c3c(=O)o2)cc1 | – | – | – | – | – | > 83.3 | – |
| COc1ccc(-c2cc3occ(C)c3c(=O)o2)cc1 | – | – | – | – | – | > 78.1 | – |
| COc1cccc(-c2cc3occ(C)c3c(=O)o2)c1OC | – | – | – | – | – | 65 | – |
| COc1cc(OC)cc(-c2cc3occ(C)c3c(=O)o2)c1 | > 69.9 | > 69.9 | 30.8 | 65.4 | > 69.9 | 0.28 | CC50 at 72 h [4]: > 35 µM; CC50 at 72 h [5]: 16.8 µM; Ratio ED50 (SK-BR-3 [6]): 100; Ratio ED50 (SK-BR-3 [7]): 100; Ratio ED50 (SK-BR-3 [8]): 100; Ratio ED50 (ZR-75-1 [9]): 100; EC50 (SK-BR-3 [10]): 1 µM; Ratio ED50 (SK-BR-3 [11]): 100; Ratio ED50 (SK-BR-3 [12]): 100 |
| COc1cc(OC)cc(-c2cc3occ(C)c3c(=S)o2)c1 | – | – | – | – | – | > 66.2 | – |
| COc1cc(OC)cc(-c2cc3oc(C)c(C)c3c(=O)o2)c1 | – | – | – | – | – | > 66.7 | – |
| COc1ccc(-c2cc3occ(C)c3c(=O)o2)cc1OC | – | – | – | – | – | > 69.9 | – |
| Cc1coc2cc(-c3ccccc3)oc(=O)c12 | – | – | – | – | – | 15.5 | – |
| COc1cc(-c2cc3occ(C)c3c(=O)o2)cc(OC)c1OC | 63.3 | > 63.3 | 29.1 | > 63.3 | > 31.6 | 0.44 | Ratio ED50 (SK-BR-3 [6]): 100; Ratio ED50 (SK-BR-3 [7]): 100; Ratio ED50 (SK-BR-3 [8]): 100; Ratio ED50 (ZR-75-1 [9]): 66; Ratio ED50 (SK-BR-3 [11]): 100; Ratio ED50 (SK-BR-3 [12]): 100 |
| Cc1coc2cc(-c3ccc(O)cc3)oc(=O)c12 | – | – | – | – | – | 36 | – |
| Cc1coc2cc(-c3cccc(O)c3O)oc(=O)c12 | – | – | – | – | – | 34.1 | – |
| Cc1coc2cc(-c3cccc(F)c3)oc(=O)c12 | – | – | – | – | – | 20.5 | – |
| CCOc1cccc(-c2cc3occ(C)c3c(=O)o2)c1 | 57.8 | > 74.1 | 2.2 | 74.1 | > 37 | 0.67 | EC50 (KB): 64.4 µM |
| Cc1coc2cc(-c3ccc(F)cc3)oc(=O)c12 | – | – | – | – | – | 19.3 | – |
| COc1cccc(-c2cc3occ(C)c3c(=O)o2)c1 | 58.2 | 71.1 | 5.5 | > 78.1 | > 39.1 | 2.58 | – |
| Cc1coc2cc(-c3cccc(O)c3)oc(=O)c12 | 68.6 | 60.3 | 0.9 | 82.6 | > 41.3 | 1.61 | EC50 (KB): 65.3 µM |
| Cc1ccc(-c2cc3occ(C)c3c(=O)o2)cc1C | – | – | – | – | – | 14.6 | – |
| Cc1cccc(-c2cc3occ(C)c3c(=O)o2)c1 | 53.8 | 40 | 6.3 | 24.6 | > 83.3 | 1.5 | EC50 (KB): 43.8 µM |
| Cc1cccc2c1ccc1c3occ(C)c3c(=O)oc21 | – | > 75.8 | 0.9 | – | – | 0.95 | – |
| Cc1cc(C)cc(-c2cc3occ(C)c3c(=O)o2)c1 | – | – | – | – | – | 22.4 | – |

Reference: ChEMBL document CHEMBL1159044, “Antitumor agents 270. Novel substituted 6-phenyl-4H-furo[3,2-c]pyran-4-one derivatives as potent and highly selective anti-breast cancer agents” (Bioorg Med Chem, 2010)
